Source: ChEMBL document CHEMBL1139469, “Synthesis and 3D QSAR of new pyrazolo[3,4-b]pyridines: potent and selective inhibitors of A1 adenosine receptors” (J Med Chem, 2005)

Tests used:
[1] = target: T1, Adenosine receptor A1 (Bos taurus, UniProt P28190); test: Displacement of [3H]DPCPX from adenosine A1 receptor in bovine cerebral cortical membranes in absence of GTP; format: cell membranes
T1 sequence (P28190 whole entry): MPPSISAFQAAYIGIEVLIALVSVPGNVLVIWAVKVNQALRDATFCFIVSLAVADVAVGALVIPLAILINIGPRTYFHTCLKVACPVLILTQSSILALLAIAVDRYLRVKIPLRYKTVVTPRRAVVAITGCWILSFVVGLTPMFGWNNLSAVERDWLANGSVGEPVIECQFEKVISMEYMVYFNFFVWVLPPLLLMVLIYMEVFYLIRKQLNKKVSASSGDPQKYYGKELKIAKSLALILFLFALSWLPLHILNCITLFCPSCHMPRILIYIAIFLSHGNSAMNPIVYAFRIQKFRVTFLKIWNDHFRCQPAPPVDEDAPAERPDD
Summary of the method: (§1)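 [3H]DPCPX competition binding on bovine cortical membranes, run side by side without and with 1 mM GTP. Compounds dissolved in DMSO and diluted in assay buffer, final DMSO at most 2%. At least six concentrations spanning 3 orders of magnitude were used. Ki given as mean ± SEM of three experiments.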

[2] = target: T2, Adenosine receptor A1 (Homo sapiens, UniProt P30542); test: Displacement of [3H]DPCPX from human adenosine A1 receptor expressed in CHO cells; format: cell-based
T2 sequence (P30542 whole entry): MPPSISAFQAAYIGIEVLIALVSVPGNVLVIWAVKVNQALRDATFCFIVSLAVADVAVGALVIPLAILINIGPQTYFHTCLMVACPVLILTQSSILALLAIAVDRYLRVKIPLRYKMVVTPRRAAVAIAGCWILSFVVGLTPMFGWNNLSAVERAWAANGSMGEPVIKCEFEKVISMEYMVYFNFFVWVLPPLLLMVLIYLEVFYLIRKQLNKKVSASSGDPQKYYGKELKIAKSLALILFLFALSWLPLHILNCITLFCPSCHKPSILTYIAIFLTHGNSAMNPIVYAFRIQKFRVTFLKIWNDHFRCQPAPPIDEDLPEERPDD
Summary of the method: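 Binding used CHO cells transfected with human A1 receptor, with displacement of specific [3H]DPCPX binding. Ligands were in DMSO diluted into buffer, with no more than 2% DMSO final, over at least six concentrations spanning 3 orders of magnitude. Ki values were means ± SEM of three separate assays, each performed in triplicate.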

[3] = target: Adenosine receptor A1 (Bos taurus) (UniProt P28190); test: Displacement of [3H]DPCPX from bovine adenosine A1 receptor in bovine cortical membranes
[4] = target: T1, Adenosine receptor A1; test: Displacement of [3H]DPCPX from adenosine A1 receptor in bovine cerebral cortical membranes; format: cell membranes
Summary of the method: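 [3H]DPCPX was displaced from A1 sites in bovine cortical membranes. Compounds were taken up in DMSO and diluted in assay buffer, with DMSO at 2% or less final. Ki used at least six concentrations across 3 orders of magnitude and was the mean ± SEM of three independent assays in triplicate.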

[5] = target: T3, Adenosine receptor A3 (Homo sapiens) (UniProt P0DMS8); test: Displacement of [125I]AB-MECA from human adenosine A3 receptor expressed in CHO cells at 10 uM
T3 sequence (whole entry): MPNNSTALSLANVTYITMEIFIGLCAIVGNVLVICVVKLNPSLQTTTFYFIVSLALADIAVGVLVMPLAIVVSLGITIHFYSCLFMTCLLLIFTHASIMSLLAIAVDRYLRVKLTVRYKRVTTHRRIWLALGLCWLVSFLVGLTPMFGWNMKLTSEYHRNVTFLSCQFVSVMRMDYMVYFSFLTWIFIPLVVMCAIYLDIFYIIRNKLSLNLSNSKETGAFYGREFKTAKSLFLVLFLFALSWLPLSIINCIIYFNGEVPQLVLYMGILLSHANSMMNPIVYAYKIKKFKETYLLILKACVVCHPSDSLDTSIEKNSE

[6] = target: T1, Adenosine receptor A1; test: Displacement of [3H]DPCPX from adenosine A1 receptor in bovine cerebral cortical membranes in presence of GTP; format: cell membranes; summary of the method: as §1

SMILES | Ki [1] [nM] | Ki [2] [nM] | Ki [3] [nM] | Ki [4] [nM] | inhibition [5] [%] | Ki [6] [nM]
COC(=O)c1cnc2c(cnn2CC(Cl)c2ccccc2)c1NCCc1ccc(OC)cc1 (configuration not stated) | 6.3 | 94 | 6.31 | 6 | 41 | 7.3
COc1ccc(CCNc2c(C(=O)OC(C)C)cnc3c2cnn3CC(Cl)c2ccccc2)cc1 (configuration not stated) | 7.2 | 17 | 7.94 | 7 | 52 | 7.7
